Measured values as given in ChEMBL document CHEMBL1152220, “Discovery of a highly orally bioavailable c-5-[6-(4-Methanesulfonyloxyphenyl)hexyl]-2-methyl-1,3-dioxane-r-2-carboxylic acid as a potent hypoglycemic and hypolipidemic agent” (Bioorg Med Chem Lett, 2008).
One block for each compound: values may come before it. Activity calls are given as the source filed them. No cut-off for these calls is given here.

Legend:
[1] = target: T1, Peroxisome proliferator-activated receptor alpha (Homo sapiens) (UniProt Q07869); assay: Agonist activity at human PPARalpha ligand binding domain expressed in human HepG2 cells co-transfected with PPRE3-TK-luc assessed as induction of beta-galactosidase activity at 10 uM by transactivation assay; type: cell-based
T1 sequence (whole entry): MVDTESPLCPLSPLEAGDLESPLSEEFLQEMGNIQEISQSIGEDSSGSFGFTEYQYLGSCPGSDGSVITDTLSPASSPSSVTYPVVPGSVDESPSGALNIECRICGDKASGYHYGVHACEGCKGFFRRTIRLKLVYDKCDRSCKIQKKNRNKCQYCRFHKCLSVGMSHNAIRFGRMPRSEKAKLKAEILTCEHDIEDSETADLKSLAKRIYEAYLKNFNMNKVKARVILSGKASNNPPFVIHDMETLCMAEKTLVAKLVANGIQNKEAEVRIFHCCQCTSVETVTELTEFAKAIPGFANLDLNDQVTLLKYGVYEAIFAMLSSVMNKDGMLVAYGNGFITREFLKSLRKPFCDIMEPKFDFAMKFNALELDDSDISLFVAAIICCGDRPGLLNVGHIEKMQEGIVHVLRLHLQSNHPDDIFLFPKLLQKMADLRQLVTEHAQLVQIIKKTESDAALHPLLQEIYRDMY
In short: (§1)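 HepG2 cells were transfected with a pSG5 vector carrying hPPARα or hPPARγ cDNA and cotransfected with PPRE3-TK-luc. Firefly luciferase was measured with a commercial assay, and β-galactosidase was read on an ELISA reader. Activity is expressed as fold induction. Single-point testing was at 10 µM for hPPARα and 0.2 µM for hPPARγ, with EC50 given elsewhere.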

Mus musculus [2] = assay: Reduction of triglyceride level in Swiss albino mouse serum at 10 mg/kg/day, po for 6 days relative to control; type: functional; parameters: scale not given: the % may be the effect or the level left
In short: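 Male Swiss albino mice aged 6–8 weeks were dosed orally at 10 mg/kg/day for 6 days. Serum triglyceride is reported as % change relative to vehicle controls, as the mean of n = 6.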

[3] = target: T2, Peroxisome proliferator-activated receptor alpha (Homo sapiens, UniProt Q07869); assay: Agonist activity at human PPARalpha ligand binding domain expressed in human HepG2 cells co-transfected with PPRE3-TK-luc assessed as induction of beta-galactosidase activity by transactivation assay; type: cell-based
T2 sequence (Q07869 whole entry): T1 sequence (whole entry)
In short: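 HepG2 cells were transfected with a pSG5 vector carrying hPPARα or hPPARγ cDNA and cotransfected with PPRE3-TK-luc. Firefly luciferase was measured with a commercial assay, and β-galactosidase was read on an ELISA reader. Activity is expressed as fold induction.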

[4] = target: T3, Peroxisome proliferator-activated receptor gamma (Homo sapiens) (UniProt P37231); assay: (§2) Agonist activity at human PPARgamma ligand binding domain expressed in human HepG2 cells co-transfected with PPRE3-TK-luc assessed as induction of beta-galactosidase activity by transactivation assay; type: cell-based; in short: as §1
T3 sequence (whole entry): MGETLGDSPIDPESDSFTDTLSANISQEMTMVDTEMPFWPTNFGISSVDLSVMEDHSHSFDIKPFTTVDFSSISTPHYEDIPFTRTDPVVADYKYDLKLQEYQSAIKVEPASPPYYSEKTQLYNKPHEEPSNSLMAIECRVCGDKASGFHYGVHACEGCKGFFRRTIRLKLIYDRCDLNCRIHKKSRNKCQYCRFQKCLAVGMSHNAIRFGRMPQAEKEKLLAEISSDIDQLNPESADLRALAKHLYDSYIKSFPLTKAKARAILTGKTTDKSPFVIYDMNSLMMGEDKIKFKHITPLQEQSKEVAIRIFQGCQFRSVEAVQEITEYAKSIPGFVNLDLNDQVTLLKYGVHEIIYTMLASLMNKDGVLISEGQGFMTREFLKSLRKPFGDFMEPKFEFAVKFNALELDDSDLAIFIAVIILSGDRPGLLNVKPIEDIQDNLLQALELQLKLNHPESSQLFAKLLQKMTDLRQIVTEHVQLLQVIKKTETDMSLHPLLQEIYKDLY

[5] = target: T4, Peroxisome proliferator-activated receptor gamma (Homo sapiens, UniProt P37231); assay: as §2; type: cell-based; in short: as §1
T4 sequence (P37231 whole entry): T3 sequence (whole entry)

Mus musculus [6] = assay: Hypolipidemic activity in db/db mouse assessed as reduction of triglyceride level at 3 mg/kg/day for 6 days relative to control; type: functional; parameters: scale not given: the % may be the effect or the level left
In short: (§3)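 Male db/db mice aged 6–8 weeks were dosed daily for 6 days. Plasma glucose and triglycerides were measured, and results are reported as % change relative to vehicle-treated controls.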

Mus musculus [7] = assay: Hypoglycemic activity in db/db mouse assessed as reduction of plasma glucose level at 3 mg/kg/day for 6 days relative to control; type: functional; parameters: scale not given: the % may be the effect or the level left; in short: as §3
Rattus norvegicus [8] = assay: Hypolipidemic activity in high cholesterol fed Sprague-Dawley rat assessed as effect on HDL-C level at 3 mg/kg/day for 4 days relative to control
Rattus norvegicus [9] = assay: Hypolipidemic activity in high cholesterol fed Sprague-Dawley rat assessed as reduction of LDL-C level at 3 mg/kg/day for 4 days relative to control; parameters: scale not given: the % may be the effect or the level left
Rattus norvegicus [10] = assay: Hypolipidemic activity in high cholesterol fed Sprague-Dawley rat assessed as reduction of triglyceride level at 3 mg/kg/day for 4 days relative to control; parameters: scale not given: the % may be the effect or the level left
Rattus norvegicus [11] = assay: Hypolipidemic activity in high cholesterol fed Sprague-Dawley rat assessed as reduction of total cholesterol level at 3 mg/kg/day for 4 days relative to control; parameters: scale not given: the % may be the effect or the level left
[12] = Tmax in Wistar rat at 30 mg/kg, po; type: ADME, organism-based; parameters: dose 30 mg/kg, route oral; settings: in vivo
[13] = (§4) Cmax in Wistar rat at 30 mg/kg, po; type: ADME, organism-based; parameters: dose 30 mg/kg, route oral; settings: Wistar, in vivo
[14] = Half life in Wistar rat at 30 mg/kg, po; type: ADME, organism-based; parameters: dose 30 mg/kg, route oral; settings: in vivo
[15] = (§5) AUC (0 to infinity) in Wistar rat at 30 mg/kg, po; type: ADME, organism-based, Plasma; parameters: time infinity, dose 30 mg/kg, route oral; settings: Wistar, plasma
Rattus norvegicus [16] = assay: as §4; type: ADME, organism-based; parameters: dose 30 mg/kg, route oral; settings: in vivo
Rattus norvegicus [17] = assay: as §5; type: ADME, organism-based, Plasma; parameters: time infinity, dose 30 mg/kg, route oral; settings: in vivo

Structure (SMILES): CCO[C@@H](Cc1ccc(OCCc2ccc(OS(C)(=O)=O)cc2)cc1)C(=O)O [TESAGLITAZAR]
- Activity (Mus musculus [2]): -79%
- EC50 [3]: 0.82 µM
- EC50 [5]: 0.013 µM
- Activity (Mus musculus [6]): -60%
- Activity (Mus musculus [7]): -54%
- Activity (Rattus norvegicus [8]): 18%
- Activity (Rattus norvegicus [9]): -31%
- Activity (Rattus norvegicus [10]): -51%
- Activity (Rattus norvegicus [11]): -59%

Structure (SMILES): CS(=O)(=O)Oc1ccc(CCCCCC[C@H]2CO[C@@](C)(C(=O)O)OC2)cc1
- Activity (Mus musculus [2]): -71%
- EC50 [3]: 15 µM
- EC50 [5]: 15 µM
- Activity (Mus musculus [6]): -50%
- Activity (Mus musculus [7]): -53%
- Tmax [12]: 4 h
- Cmax [13]: 127 µg/mL
- half-life [14]: 12 h
- AUC(0-inf) [15]: 1490 µg·h/mL
- Activity (Rattus norvegicus [8]): 51%
- Activity (Rattus norvegicus [9]): -46%
- Activity (Rattus norvegicus [10]): -63%
- Activity (Rattus norvegicus [11]): -56%

Structure (SMILES): Cc1ccc(-c2nc(CCCC[C@H]3CO[C@@](C)(C(=O)O)OC3)c(C)o2)cc1
- Activity (Mus musculus [2]): -67%
- EC50 [5]: 7 µM
- Activity (Mus musculus [6]): -54%
- Activity (Mus musculus [7]): -44%
- Tmax [12]: 0.67 h
- Cmax (Rattus norvegicus [16]): 41 µg/mL
- half-life [14]: 1.5 h
- AUC (Rattus norvegicus [17]): 99 µg·h/mL
- Activity (Rattus norvegicus [8]): 88%
- Activity (Rattus norvegicus [9]): -68%
- Activity (Rattus norvegicus [10]): -54%
- Activity (Rattus norvegicus [11]): -49%

Structure (SMILES): Cc1cccc(Nc2cc(Cl)nc(SCC(=O)O)n2)c1C
- fold change (FC) [1]: 3.3

Structure (SMILES): C[C@]1(C(=O)O)OC[C@@H](CCCCc2ccc(OCc3ccccc3)cc2)CO1
- fold change (FC) [1]: 2.3
- Activity (Mus musculus [2]): -25%

Structure (SMILES): CS(=O)(=O)Oc1ccc(CCCCC[C@H]2CO[C@@](C)(C(=O)O)OC2)cc1
- Activity (Mus musculus [2]): -28%
- EC50 [3]: 2.5 µM
- Activity [4]: inactive

Now from value to compound, other results behind:

- fold change (FC) [1]: 2
Structure (SMILES): C[S+]([O-])c1ccc(CCCC[C@H]2CO[C@@](C)(C(=O)O)OC2)cc1 (stereo not given in full)
- Activity (Mus musculus [2]): -12%

- fold change (FC) [1]: 3
- EC50 [3]: 20 µM
- Activity [4]: inactive
Structure (SMILES): CS(=O)(=O)Oc1ccc(CCCC[C@H]2CO[C@@](C)(C(=O)O)OC2)cc1
- Activity (Mus musculus [2]): -32%

- fold change (FC) [1]: 1
Structure (SMILES): CS(=O)(=O)c1ccc(CCCC[C@H]2CO[C@@](C)(C(=O)O)OC2)cc1
- Activity (Mus musculus [2]): -7%

- fold change (FC) [1]: 1.2
Structure (SMILES): C[C@]1(C(=O)O)OC[C@@H](CCCCc2ccc(O)cc2)CO1
- Activity (Mus musculus [2]): -15%

- fold change (FC) [1]: 2.5
Structure (SMILES): COc1ccc(CCCC[C@H]2CO[C@@](C)(C(=O)O)OC2)cc1
- Activity (Mus musculus [2]): -11%

- fold change (FC) [1]: 4
Structure (SMILES): CSc1ccc(CCCC[C@H]2CO[C@@](C)(C(=O)O)OC2)cc1
- Activity (Mus musculus [2]): -14%

- fold change (FC) [1]: 2.6
Structure (SMILES): C[C@]1(C(=O)O)OC[C@@H](CCCCc2ccc(Cl)cc2)CO1
- Activity (Mus musculus [2]): -10%

- fold change (FC) [1]: 3.2
Structure (SMILES): Cc1ccc(CCCC[C@H]2CO[C@@](C)(C(=O)O)OC2)cc1
- Activity (Mus musculus [2]): -22%

- fold change (FC) [1]: 2.3
Structure (SMILES): C[C@]1(C(=O)O)OC[C@@H](CCCCc2ccc(F)cc2)CO1
- Activity (Mus musculus [2]): -9%
